This passage reports EC50 results from ChEMBL document CHEMBL4665843, “Automated Design of Macrocycles for Therapeutic Applications: From Small Molecules to Peptides and Proteins” (J Med Chem, 2020).

Residues, ends and D or L forms follow the SMILES beside them.

In assay [1] the target is Glucagon-like peptide 1 receptor (Homo sapiens, UniProt P43220). In words: Agonist activity at human GLP-1 receptor expressed in HEK293 cells assessed as induction of cAMP accumulation incubated for 30 mins by HTRF assay. It is filed as functional, cell-based. The gist of the method: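 HEK-293 cells stably expressing human receptor, grown in DMEM/10% FBS, frozen, thawed and washed in HBSS/20 mM HEPES/0.1% HSA; resuspended with 2 mM IBMX. 5000 cells/well incubated with peptide 30 min at room temperature; cAMP by HTRF kit, 1 h with reagents in lysis buffer, 665/620 nm fluorescence ratio.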
A general note: Cyclic AMP is a second messenger, typically raised through Gs and lowered through Gi signalling.

The target of assay [2] is Glucagon receptor (Homo sapiens, UniProt P47871). The assay can be described thus: Agonist activity at human glucagon receptor expressed in HEK293 cells assessed as induction of cAMP accumulation incubated for 30 mins by HTRF assay. It is filed as functional, cell-based.
Sequence of Glucagon receptor (P47871 whole entry): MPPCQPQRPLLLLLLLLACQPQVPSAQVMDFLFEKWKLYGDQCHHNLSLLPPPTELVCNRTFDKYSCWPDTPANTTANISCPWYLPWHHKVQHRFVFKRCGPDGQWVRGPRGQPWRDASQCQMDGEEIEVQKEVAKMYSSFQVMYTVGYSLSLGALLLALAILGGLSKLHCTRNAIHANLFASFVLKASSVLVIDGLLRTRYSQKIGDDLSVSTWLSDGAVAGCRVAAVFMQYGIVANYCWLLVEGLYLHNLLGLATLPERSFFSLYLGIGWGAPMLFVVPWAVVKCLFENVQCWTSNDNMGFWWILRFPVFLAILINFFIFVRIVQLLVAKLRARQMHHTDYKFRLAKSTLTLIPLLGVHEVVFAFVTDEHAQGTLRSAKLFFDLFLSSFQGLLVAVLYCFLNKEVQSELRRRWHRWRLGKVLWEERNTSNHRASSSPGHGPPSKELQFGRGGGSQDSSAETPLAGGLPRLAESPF

Sequence of Glucagon-like peptide 1 receptor (P43220 whole entry): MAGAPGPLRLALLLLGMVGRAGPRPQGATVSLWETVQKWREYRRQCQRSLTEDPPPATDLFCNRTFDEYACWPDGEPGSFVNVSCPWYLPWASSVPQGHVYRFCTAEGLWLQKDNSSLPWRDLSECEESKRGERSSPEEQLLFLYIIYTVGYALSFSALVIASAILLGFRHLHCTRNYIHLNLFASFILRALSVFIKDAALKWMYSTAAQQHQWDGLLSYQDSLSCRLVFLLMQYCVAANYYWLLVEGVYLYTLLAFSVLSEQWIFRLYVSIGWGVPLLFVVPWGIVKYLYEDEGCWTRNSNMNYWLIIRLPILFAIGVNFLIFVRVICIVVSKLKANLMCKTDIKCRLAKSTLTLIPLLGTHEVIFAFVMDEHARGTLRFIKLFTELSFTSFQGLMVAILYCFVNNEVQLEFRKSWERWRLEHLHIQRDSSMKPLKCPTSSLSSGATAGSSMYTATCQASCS

In the case of `CC[C@H](C)[C@H](NC(=O)[C@H](Cc1ccccc1)NC(=O)[C@H](CC(=O)O)NC(=O)[C@H](CCC(N)=O)NC(=O)[C@H](C)NC(=O)[C@H](CCCNC(=N)N)NC(=O)[C@H](CCCNC(=N)N)NC(=O)[C@H](CO)NC(=O)[C@H](CC(=O)O)NC(=O)[C@H](CCSC)NC(=O)[C@H](CCC(N)=O)NC(=O)[C@H](CCCCN)NC(=O)[C@H](CO)NC(=O)[C@H](CC(C)C)NC(=O)[C@H](CC(=O)O)NC(=O)[C@H](CO)NC(=O)[C@@H](NC(=O)[C@H](Cc1ccccc1)NC(=O)[C@@H](NC(=O)CNC(=O)[C@H](CCC(N)=O)NC(=O)[C@@H](CO)NC(=O)[C@@H](N)Cc1cnc[nH]1)[C@@H](C)O)[C@@H](C)O)C(=O)N[C@@H](CCC(=O)O)C(=O)N[C@@H](Cc1c[nH]c2ccccc12)C(=O)N[C@@H](CC(C)C)C(=O)N[C@@H](CCCCN)C(=O)N[C@H]1CCCCNC(=O)CC[C@@H](C(=O)NCC(=O)N[C@@H](C)C(=O)N2CCC[C@H]2C(=O)N2CCC[C@H]2C(=O)N2CCC[C@H]2C(=O)N[C@@H](CO)C(N)=O)NC(=O)[C@H](CO)NC(=O)[C@@H]2CCCN2C(=O)CNC(=O)CNC1=O`, the EC50 was 8.13 pM in assay [1] and 59.6 pM in assay [2].

As for `CC[C@H](C)[C@H](NC(=O)[C@H](Cc1ccccc1)NC(=O)[C@H](CC(=O)O)NC(=O)[C@H](CCC(N)=O)NC(=O)[C@H](C)NC(=O)[C@H](CCCNC(=N)N)NC(=O)[C@H](CCCNC(=N)N)NC(=O)[C@H](CO)NC(=O)[C@H](CC(=O)O)NC(=O)[C@@H]1CCC(=O)NCCCC[C@H](NC(=O)[C@H](CC(=O)O)NC(=O)[C@H](CO)NC(=O)[C@@H](NC(=O)[C@H](Cc2ccccc2)NC(=O)[C@@H](NC(=O)CNC(=O)[C@H](CCC(N)=O)NC(=O)[C@H](CO)NC(=O)[C@@H](N)Cc2cnc[nH]2)[C@@H](C)O)[C@@H](C)O)C(=O)N[C@@H](CO)C(=O)N[C@@H](CCCCN)C(=O)N[C@@H](CCC(N)=O)C(=O)N1)C(=O)N[C@@H](CCC(=O)O)C(=O)N[C@@H](Cc1c[nH]c2ccccc12)C(=O)N[C@@H](CC(C)C)C(=O)N[C@@H](CCCCN)C(=O)N[C@@H](CC(N)=O)C(=O)NCC(=O)NCC(=O)N1CCC[C@H]1C(=O)N[C@@H](CO)C(=O)N[C@@H](CO)C(=O)NCC(=O)N[C@@H](C)C(=O)N1CCC[C@H]1C(=O)N1CCC[C@H]1C(=O)N1CCC[C@H]1C(=O)N[C@@H](CO)C(N)=O` (HELM PEPTIDE1{H.S.Q.G.T.F.T.S.D.K.S.K.Q.E.D.S.R.R.A.Q.D.F.I.E.W.L.K.N.G.G.P.S.S.G.A.P.P.P.S.[am]}$PEPTIDE1,PEPTIDE1,10:R3-14:R3$$$V2.0), the EC50 in assay [1] worked out at 47.5 pM.

For the compound `CC[C@H](C)[C@@H]1NC(=O)[C@H](Cc2ccccc2)NC(=O)[C@@H](NC(=O)[C@H](CCC(N)=O)NC(=O)[C@H](C)NC(=O)[C@H](CCCNC(=N)N)NC(=O)[C@H](CCCNC(=N)N)NC(=O)[C@H](CO)NC(=O)[C@H](CC(=O)O)NC(=O)[C@H](CCSC)NC(=O)[C@H](CCC(N)=O)NC(=O)[C@H](CCCCN)NC(=O)[C@H](CO)NC(=O)[C@H](CC(C)C)NC(=O)[C@H](CC(=O)O)NC(=O)[C@H](CO)NC(=O)[C@@H](NC(=O)[C@H](Cc2ccccc2)NC(=O)[C@@H](NC(=O)CNC(=O)[C@H](CCC(N)=O)NC(=O)[C@H](CO)NC(=O)[C@@H](N)Cc2cnc[nH]2)[C@@H](C)O)[C@@H](C)O)CSCc2cccc(c2)CSC[C@@H](C(=O)N2CCC[C@H]2C(=O)N2CCC[C@H]2C(=O)N2CCC[C@H]2C(=O)N[C@@H](CO)C(N)=O)NC(=O)CNC(=O)[C@H](CO)NC(=O)[C@H](CO)NC(=O)[C@@H]2CCCN2C(=O)CNC(=O)CNC(=O)[C@H](CC(N)=O)NC(=O)[C@H](CCCCN)NC(=O)[C@H](CC(C)C)NC(=O)[C@H](Cc2c[nH]c3ccccc23)NC(=O)[C@H](CCC(=O)O)NC1=O` (HELM PEPTIDE1{H.S.Q.G.T.F.T.S.D.L.S.K.Q.M.D.S.R.R.A.Q.C.F.I.E.W.L.K.N.G.G.P.S.S.G.C.P.P.P.S.[am]}|CHEM1{[c1cc(C[*:1])cc(C[*:2])c1]}$PEPTIDE1,CHEM1,21:R3-1:R1|PEPTIDE1,CHEM1,35:R3-1:R2$$$V2.0), in assay [1], the EC50 stood at 24.9 pM.

A word on the EC50: it is the midpoint of the concentration-response curve.
